Results reported in ChEMBL document CHEMBL1126740, “(S)- and (R)-8-(di-n-propylamino)-6,7,8,9-tetrahydro-3H-benz[e]indole-1-carbaldehyde: a new class of orally active 5-HT1A-receptor agonists” (J Med Chem, 1993).
Active and inactive are the calls of the source. The calls are words filed in the database; no cut-off is given here.

Assays:
Rattus norvegicus [1] = assay: Maximal reduction in percent (Partial response) of DOPA accumulation rat lhemispheres at highest test dose of 12.5 umol/kg (sc); type: functional
Method in brief: (§1)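 Male Sprague-Dawley rats were pretreated with reserpine 5 mg/kg sc 18 h before dosing. DOPA and 5-HTP in limbic system, striatum and hemispheres were measured by HPLC with electrochemical detection. Dose-response curves used 4–6 dose levels (n = 4) for each region; ED50 was estimated graphically. Partial responses are given as the maximal % reduction at the highest dose tested.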

Rattus norvegicus [2] = assay: In vivo evaluation for DOPA accumulation in the limbic system in male rats (sc); type: functional; method in brief: as §1
Rattus norvegicus [3] = assay: In vivo evaluation for 5-HTP accumulation in the hemispheres in male rats (sc); type: functional; method in brief: as §1
Rattus norvegicus [4] = assay: In vivo evaluation for DOPA accumulation in the corpus striatum in male rats (sc); type: functional; method in brief: as §1
D(2) dopamine receptor [5] = target: D(2) dopamine receptor (Rattus norvegicus, UniProt P61169); assay: Displacement of [3H]spiperone from dopamine receptor D2
Method in brief: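 Rat striatal membranes in 50 mM potassium phosphate buffer (3 mg original tissue) incubated with 0.5 nM [3H]spiperone for 10 min at 37 °C. Nonspecific binding was defined with 10 μM 6,7-ADTN. Ki was calculated by Cheng–Prusoff; triplicates, 3–7 experiments.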

Rattus norvegicus [6] = organism: Rattus norvegicus; assay: Compound was tested for 5HT, Dopamine agonist mediated response in reserpine pretreated rats; mix DA, 5-HT syndrome; type: functional, organism-based
Method in brief: (§2)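 Male Sprague-Dawley rats (200–300 g) were given reserpine 5 mg/kg sc 18 h before testing, then the test drug sc in the neck (n = 4). Motor activity was recorded by photocells for 30 min, with gross behaviour observed throughout. 5-HT syndrome: flat body posture, extended limbs, reciprocal forepaw treading. DA response: locomotion and stereotypies.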

Rattus norvegicus [7] = assay: In vivo evaluation for 5-HTP accumulation in the limbic system in male rats (sc); type: functional; method in brief: as §1
Rattus norvegicus [8] = assay: In vivo evaluation for 5-HTP accumulation in the corpus striatum in male rats (sc); type: functional; method in brief: as §1
[9] = Area under curve at 10 uM/dg administered perorally; type: ADME; conditions: po
Method in brief: (§3)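 Male Sprague-Dawley rats (300 g) carrying arterial catheters, used 24 h after surgery; animals dosed orally were starved 18 h beforehand. Blood was sampled at intervals up to 12 h after dosing. Drug levels were measured by HPLC with fluorescence detection (ex 285, em 365) or by GC/MS, calibrated against spiked blank blood. AUC was taken from concentration-time curves; n = 4–6.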

Rattus norvegicus [10] = organism: Rattus norvegicus; assay: Maximal reduction in percent (Partial response) of DOPA accumulation rat limbic system at highest test dose; inactive; type: functional, organism-based
[11] = Maximum concentration of the drug at 10 umol/dg administered perorally; type: ADME, organism-based; design: route oral; conditions: in vivo, po
Method in brief: (§4)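 Male Sprague-Dawley rats (300 g) with arterial catheters were dosed 24 h after surgery; orally dosed rats were starved 18 h beforehand. Blood was sampled at intervals up to 12 h and analysed by HPLC with fluorescence detection (ex 285, em 365) or by GC/MS. Cmax is in pmol/mL and tmax in min, mean ± SEM, n = 4–6.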

Rattus norvegicus [12] = assay: In vivo evaluation for 5-HTP accumulation in the corpus striatum in male rats (po); type: functional; method in brief: as §1
D(2) dopamine receptor [13] = target: D(2) dopamine receptor (Homo sapiens, UniProt P14416); assay: In vitro binding affinity against dopamine receptor D2 using [3H]raclopride as radioligand in CHO cells (sc); type: cell-based, Cricetulus griseus
[14] = Maximum concentration of the drug at 2 umol/dg administered intravenously; type: ADME, organism-based; design: route intravenous; conditions: in vivo, iv; method in brief: as §4
Rattus norvegicus [15] = assay: In vivo evaluation for 5-HTP accumulation in the hemispheres in male rats (po); type: functional; method in brief: as §1
Rattus norvegicus [16] = assay: Maximal reduction in percent (Partial response) of DOPA accumulation rat corpus striatum at highest test dose of 12.5 uM/Kg (sc); type: functional; method in brief: as §1
Rattus norvegicus [17] = assay: Maximal reduction in percent (Partial response) of DOPA accumulation rat limbic system at highest test dose of 12.5 uM/Kg (sc); type: functional
[18] = Ratio of ED50 values when the compound was administered subcutaneously to that of peroral administration; type: ADME
Method in brief: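 Male Sprague-Dawley rats (200–300 g) pretreated with reserpine (5 mg/kg sc, 18 h earlier). Compound given sc or po. 5-HTP accumulation in the limbic system was measured by HPLC with electrochemical detection. ED50 values came from dose-response curves of 4–6 dose levels (n = 4), and the sc ED50 was divided by the po ED50.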

[19] = Half life of compound at 2 uM/dg administered intravenously; type: ADME, organism-based; conditions: in vivo, iv; method in brief: as §3
Rattus norvegicus [20] = assay: In vivo evaluation for 5-HTP accumulation in the limbic system in male rats (po); type: functional; method in brief: as §1
Rattus norvegicus [21] = organism: Rattus norvegicus; assay: Compound was tested for 5-HT behavioral response in reserpine pretreated rats; +5HT syndrome; type: functional, organism-based; method in brief: as §2
[22] = Area under curve at 2 uM/dg administered intravenously; type: ADME; conditions: iv; method in brief: as §3
Rattus norvegicus [23] = organism: Rattus norvegicus; assay: Maximal reduction in percent (Partial response) of DOPA accumulation rat corpus striatum at highest test dose; inactive; type: functional, organism-based; method in brief: as §1
[24] = target: T1, 5-hydroxytryptamine receptor 1A (Mus musculus, UniProt Q64264); assay: In vitro binding affinity against 5-hydroxytryptamine 1A receptor using [3H]-8-OH-DPAT as radioligand in CHO cells (sc); type: cell-based, Cricetulus griseus
T1 sequence (Q64264 whole entry): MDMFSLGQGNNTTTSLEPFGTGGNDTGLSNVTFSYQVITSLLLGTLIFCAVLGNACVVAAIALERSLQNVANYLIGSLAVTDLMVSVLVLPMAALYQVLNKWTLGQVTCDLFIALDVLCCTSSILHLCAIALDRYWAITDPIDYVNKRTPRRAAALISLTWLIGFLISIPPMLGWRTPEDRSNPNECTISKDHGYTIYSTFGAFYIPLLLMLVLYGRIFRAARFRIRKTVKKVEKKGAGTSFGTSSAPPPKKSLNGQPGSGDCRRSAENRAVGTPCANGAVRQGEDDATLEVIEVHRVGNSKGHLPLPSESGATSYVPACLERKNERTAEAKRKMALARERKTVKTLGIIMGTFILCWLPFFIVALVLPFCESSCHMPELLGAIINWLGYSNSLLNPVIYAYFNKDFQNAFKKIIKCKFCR

[25] = Time taken to reach the maximum concentration of compound at 2 uM/dg administered intravenously; type: ADME, organism-based; conditions: in vivo, iv; method in brief: as §4
[26] = target: T2, 5-hydroxytryptamine receptor 1A (Rattus norvegicus, UniProt P19327); assay: In vitro binding affinity against 5-hydroxytryptamine 1A receptor using [3H]8-OH-DPAT
T2 sequence (P19327 whole entry): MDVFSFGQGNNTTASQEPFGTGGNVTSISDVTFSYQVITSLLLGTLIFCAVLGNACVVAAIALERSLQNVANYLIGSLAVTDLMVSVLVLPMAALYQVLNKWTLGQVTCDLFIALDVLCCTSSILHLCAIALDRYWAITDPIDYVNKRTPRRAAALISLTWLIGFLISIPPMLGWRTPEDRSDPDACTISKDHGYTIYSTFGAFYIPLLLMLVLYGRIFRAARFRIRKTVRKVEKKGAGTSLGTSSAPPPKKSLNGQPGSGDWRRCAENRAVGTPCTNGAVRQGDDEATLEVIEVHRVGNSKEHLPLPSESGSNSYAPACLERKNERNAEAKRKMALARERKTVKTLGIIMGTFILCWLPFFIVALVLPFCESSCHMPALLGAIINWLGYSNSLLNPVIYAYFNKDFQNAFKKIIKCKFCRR
Method in brief: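 Rat whole-brain membranes (brainstem and cerebellum removed) in 50 mM Tris pH 8.0 containing NaCl, CaCl2, MgCl2 and 10 μM pargyline, 10 mg tissue per tube. Nonspecific binding was defined with 10 μM 5-HT. IC50 was taken by semi-log linear regression and Ki by Cheng–Prusoff; triplicates.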

Rattus norvegicus [27] = organism: Rattus norvegicus; assay: Maximal reduction in percent (Partial response) of DOPA accumulation rat hemispheres at highest test dose; inactive; type: functional, organism-based; method in brief: as §1
[28] = Bioavailability in rat; type: ADME, organism-based; conditions: in vivo
Method in brief: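 Blood was drawn at intervals up to 12 h and assayed by HPLC-fluorescence or GC/MS against spiked blank-blood standards. F is the ratio of oral to intravenous areas under the blood concentration-time curves; n = 4–6.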

Rattus norvegicus [29] = assay: In vivo evaluation for DOPA accumulation in the hemispheres in male rats at highest test dose; inactive; type: functional, organism-based; method in brief: as §1

D(2) dopamine receptor (Rattus norvegicus, UniProt P61169), sequence (P61169 whole entry): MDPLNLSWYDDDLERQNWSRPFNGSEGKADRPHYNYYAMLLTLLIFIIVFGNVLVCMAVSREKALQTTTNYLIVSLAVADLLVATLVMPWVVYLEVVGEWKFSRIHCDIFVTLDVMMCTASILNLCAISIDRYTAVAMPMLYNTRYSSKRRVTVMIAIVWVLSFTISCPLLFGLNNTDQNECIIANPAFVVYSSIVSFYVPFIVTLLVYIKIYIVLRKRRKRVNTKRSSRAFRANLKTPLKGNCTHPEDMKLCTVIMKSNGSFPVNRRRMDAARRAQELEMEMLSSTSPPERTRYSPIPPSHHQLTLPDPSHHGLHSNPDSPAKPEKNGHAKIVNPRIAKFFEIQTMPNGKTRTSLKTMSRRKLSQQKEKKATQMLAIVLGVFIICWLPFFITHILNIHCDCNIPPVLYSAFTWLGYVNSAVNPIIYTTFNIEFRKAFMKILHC
D(2) dopamine receptor (Homo sapiens, UniProt P14416), sequence (P14416 whole entry): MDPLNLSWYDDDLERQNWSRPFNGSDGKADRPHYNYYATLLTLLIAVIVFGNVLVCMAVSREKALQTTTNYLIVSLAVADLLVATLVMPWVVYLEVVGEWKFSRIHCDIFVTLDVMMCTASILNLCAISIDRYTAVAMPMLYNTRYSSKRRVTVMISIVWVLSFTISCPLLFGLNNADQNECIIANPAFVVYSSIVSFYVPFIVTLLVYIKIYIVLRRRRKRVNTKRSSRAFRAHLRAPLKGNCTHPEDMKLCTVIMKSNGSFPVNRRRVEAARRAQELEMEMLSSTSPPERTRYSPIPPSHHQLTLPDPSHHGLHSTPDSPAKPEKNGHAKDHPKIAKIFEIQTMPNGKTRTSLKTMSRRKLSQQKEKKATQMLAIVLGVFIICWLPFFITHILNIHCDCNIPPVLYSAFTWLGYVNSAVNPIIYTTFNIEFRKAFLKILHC

Work on `CCCN(CCC)C1CCc2ccc3[nH]ccc3c2C1` (racemic) yielded a Reduction (Rattus norvegicus [1]) of 22%, an ED50 (Rattus norvegicus [2]) of 0.18 µmol/kg and an ED50 (Rattus norvegicus [3]) of 0.11 µmol/kg. For the same compound, the ED50 (Rattus norvegicus [4]) was 0.28 µmol/kg, the Ki (D(2) dopamine receptor [5]) was 156 nM and the Behavioral response (Rattus norvegicus [6]) was “Active”. The ED50 (Rattus norvegicus [7]) was 0.1 µmol/kg and the ED50 (Rattus norvegicus [8]) was 0.08 µmol/kg.
With `CCCN(CCC)[C@H]1CCc2ccc3[nH]cc(C(C)=O)c3c2C1` the AUC [9] was 2224 pM/h/g, the ED50 (Rattus norvegicus [3]) was 0.095 µmol/kg and the ED50 (Rattus norvegicus [10]) was “inactive”. The Cmax [11] was 606 pM ml-1, the ED50 (Rattus norvegicus [12]) was 1.1 µmol/kg and the Ki (D(2) dopamine receptor [13]) was 423 nM. For the same compound, the Cmax [14] was 849 pM ml-1, the ED50 (Rattus norvegicus [15]) was 1.1 µmol/kg and the Reduction (Rattus norvegicus [16]) was 25%. It also gave a Reduction (Rattus norvegicus [17]) of 37%, a Ratio [18] of 18 and a half-life at 2 µM [19] of 60 min. For the same compound, the ED50 (Rattus norvegicus [20]) was 0.5 µmol/kg, the Behavioral response (Rattus norvegicus [21]) was “Active” and the AUC [22] was 607 pM/h/g. For the same compound, the ED50 (Rattus norvegicus [23]) was “inactive”, the Ki [24] was 0.2 nM and the Tmax at 2 µM [25] was 2 min. The Ki (D(2) dopamine receptor [5]) was 3590 nM, the Ki [26] was 2 nM and the ED50 (Rattus norvegicus [27]) was “inactive”. The bioavailability [28] was 72%, the ED50 (Rattus norvegicus [29]) was “inactive” and the ED50 (Rattus norvegicus [7]) was 0.09 µmol/kg. The ED50 (Rattus norvegicus [8]) was 0.08 µmol/kg.
